Reference: paper PMC11092366 (RSC Advances, 2024)

Legend:
[1] = target: L. donovani DNA topoisomerase I; settings: L. donovani DNA topoisomerase I poison; cited from earlier work
[2] = tested on: L. infantum MHOM/TN/80/IPT1 promastigotes; assay: L. infantum viability assay; assay type: cell-based, Leishmania infantum
Outline: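 Late log/stationary promastigotes, kept in EMTM at 26–28 °C, then RPMI-PY. Plated at 2.5 × 10^6 parasites per mL with 20 μM test compound, 72 h, 26 °C, in duplicate, miltefosine as positive control. Viability by CellTiter 96 aqueous assay gives % inhibition. SI is THP-1 CC50 divided by promastigote IC50. IC50 comes from 20–0.31 μM dilutions, fitted by nonlinear regression with unconstrained Hill slope.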

[3] = Cytotoxicity on PMA-differentiated THP-1 cells; assay type: cell-based; settings: human, PMA-differentiated macrophage-like THP-1 cells
Outline: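 Human THP-1 cells grown in RPMI-1640 with 10% heat-inactivated FBS, 2 mM L-glutamine, penicillin and streptomycin at 37 °C, 5% CO2. Seeded at 5 × 10^6 cells per mL and differentiated 48 h with 20 ng mL−1 PMA. After adhesion, exposed to 1:2 dilutions (100 to 3.12 μM), in duplicate, with untreated and miltefosine controls. CellTiter 96 aqueous read-out; CC50 by nonlinear regression, mean and 95% CI.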

Row | SMILES | IC50 [1] | SI (selectivity index = CC50/IC50) ([2]; CC50 THP-1 / IC50 L. infantum promastigotes) | IC50 ([2]; Leishmania infantum, 72 h, read-out: L. infantum IC50 (μM) (95% CI), L. infantum MHOM/TN/80/IPT1 promastigotes, 72 h, mean and 95% CI, duplicate experiments) | CC50 [3]
1 | c1ccc2c(Cc3c[nH]c4ccccc34)c[nH]c2c1 [DIM, 3,3′-Diindolylmethane] | 1.2 µM |  |  | 
2 | CCCCCCCCCCCCCCCCOP(=O)([O-])OCC[N+](C)(C)C [MILT, Miltefosine] |  | 9.9 | 3.7 µM | 36.6 µM
